Measured values taken from ChEMBL document CHEMBL1177857, “Functionalized aurones as inducers of NAD(P)H:quinone oxidoreductase 1 that activate AhR/XRE and Nrf2/ARE signaling pathways: synthesis, evaluation and SAR” (Eur J Med Chem, 2010).
The source made the active and inactive calls. No cut-off for these calls is given here. Peptide text beside a SMILES is read from it. * marks the point of attachment. Cbz = O=C(OCc1ccccc1)*

Assays:
Hepa-1c1c7 [1] = experiment: Induction of human NQO1 gene expression in mouse Hepa-1c1c7 cells co-transfected with pGL3-ARE at 10 to 25 uM after 24 hrs by luciferase reporter gene assay; format: functional, cell-based
Outline: (§1)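 Hepa1c1c7 cells at about 50% confluency co-transfected with pGL3-ARE firefly luciferase (human NQO1 ARE) and pRL-CMV Renilla as transfection control. After 24 h, cells exposed to compound (10 or 25 µM). Dual luciferase read-out expressed as fold over control; mean ± SD of 3 independent transfections, t-test.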

[2] = Transcriptional activation of Nrf2/ARE signaling pathway in mouse Hepa-1c1c7 cells assessed as increase in cellular GSH level at 10 uM after 24 hrs by Ellman's method; format: functional, cell-based
Outline: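 Hepa1c1c7 cells at 10⁶/plate grown 24 h, then given compound at 10 µM final for 24 h. Pellets extracted with 3% sulfosalicylic acid. Total GSH measured by DTNB recycling (0.6 mM DTNB, 0.2 mM NADPH, GSH reductase) as ΔA412 over 5 min against a GSH standard curve. Values normalized to Bradford protein from a parallel plate; mean ± SEM, n = 3.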

CYP1A1 [3] = target: T1, CYP1A1 (Mus musculus, UniProt P30561); experiment: Induction of Ah receptor in mouse Hepa-1c1c7 cells assessed as induction of CYP1A1 activity at 10 uM after 48 hrs by EROD assay relative to control; format: cell-based; details: probe ethoxyresorufin (EROD), read-out: FC
T1 sequence (P30561 whole entry): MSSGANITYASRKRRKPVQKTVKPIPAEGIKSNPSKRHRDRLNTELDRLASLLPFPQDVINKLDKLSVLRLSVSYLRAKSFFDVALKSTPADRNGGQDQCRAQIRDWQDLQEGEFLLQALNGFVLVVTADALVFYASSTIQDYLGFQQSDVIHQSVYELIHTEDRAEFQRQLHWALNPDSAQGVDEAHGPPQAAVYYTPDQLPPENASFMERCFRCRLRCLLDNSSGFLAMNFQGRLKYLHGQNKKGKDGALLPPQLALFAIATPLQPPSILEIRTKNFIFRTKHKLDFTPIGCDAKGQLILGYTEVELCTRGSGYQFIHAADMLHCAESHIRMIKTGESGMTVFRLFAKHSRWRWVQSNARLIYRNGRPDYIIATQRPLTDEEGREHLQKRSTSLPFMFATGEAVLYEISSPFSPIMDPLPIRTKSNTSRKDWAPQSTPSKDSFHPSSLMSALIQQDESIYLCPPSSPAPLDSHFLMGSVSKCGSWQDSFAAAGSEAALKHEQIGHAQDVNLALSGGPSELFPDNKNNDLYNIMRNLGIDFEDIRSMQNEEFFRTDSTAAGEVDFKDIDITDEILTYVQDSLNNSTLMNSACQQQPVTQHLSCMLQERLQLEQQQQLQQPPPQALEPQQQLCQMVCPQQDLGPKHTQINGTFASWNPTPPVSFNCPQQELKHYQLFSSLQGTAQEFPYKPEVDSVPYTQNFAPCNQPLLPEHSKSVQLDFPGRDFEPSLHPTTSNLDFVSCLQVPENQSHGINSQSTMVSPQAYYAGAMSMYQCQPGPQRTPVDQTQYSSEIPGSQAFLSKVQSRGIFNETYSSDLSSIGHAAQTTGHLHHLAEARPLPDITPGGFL
Outline: (§2)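 Hepa1c1c7 cells at 10⁴/well grown 24 h, then given compound at one fixed concentration for 48 h. After a PBS wash, cells incubated 40 min at 37 °C with 5 µM 7-ethoxyresorufin plus 2 mM salicylamide. Resorufin fluorescence read at ex 530/em 590 nm. Fold induction = (F cells+compound − F blank)/(F control − F blank); mean ± SD, n = 3.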

[4] = Cytotoxicity against mouse Hepa-1c1c7 cells assessed as cell survival at 5 uM after 48 hrs by MTT assay; format: cell-based; details: read-out: Activity
Outline: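 MTT (0.5 mg/ml) added for 3 h at 37 °C, formazan dissolved in DMSO and read at 590 nm. Survival (%) = (A treated − A blank)/(A untreated − A blank) × 100.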

Hepa-1c1c7 [5] = experiment: Increase of Nrf2 protein level in mouse Hepa-1c1c7 cells at 10 uM for 6 hrs Western blotting relative to control; format: functional, cell-based
Outline: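 Hepa1c1c7 cells exposed to compound at 10 µM for 6 h, with MG132 (25 µM) as reference. Lysates made in digitonin/EDTA with protease inhibitors; 50 µg protein run on 15% SDS-PAGE, blotted to nitrocellulose and probed for Nrf2 with β-actin loading control. Bands quantified by densitometry against untreated control, 3 experiments, independent t-test.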

Hepa-1c1c7 [6] = experiment: Induction of human NQO1 gene expression in mouse Hepa-1c1c7 cells co-transfected with pGL3-ARE at 25 uM after 24 hrs by luciferase reporter gene assay; format: functional, cell-based; outline: as §1
[7] = Induction of NQO1 activity in mouse Hepa-1c1c7 cells at 5 uM after 48 hrs relative to control
Hepa-1c1c7 [8] = experiment: Increase of Nrf2 protein level in mouse Hepa-1c1c7 cells at 10 uM for 6 hrs Western blotting relative to control
[9] = target: NAD(P)H dehydrogenase [quinone] 1 (Homo sapiens) (UniProt P15559); experiment: Induction of […] NQO1 activity in mutant mouse BPrc1 cells assessed as concentration require for 2 fold induction after 48 hrs; format: cell-based
Outline: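 Mutant Hepa1c1c7 line (Bp^rc1, defective Ah-receptor pathway) seeded at 10⁴ cells/well for 24 h, then exposed to compound for 48 h; final DMSO ≤0.5%. Cells lysed with 0.8% digitonin/2 mM EDTA. NQO1 read by menadione-driven MTT reduction (NADP, glucose-6-phosphate regenerating system, FAD, pH 7.4), stopped after 5 min with dicoumarol, A590. Activity taken relative to blank and control wells; CD = concentration doubling basal activity; mean ± SD of 3 determinations.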

[10] = target: T2, Aryl hydrocarbon receptor (Mus musculus, UniProt P30561); experiment: (§3) Induction of Ah receptor in mouse Hepa-1c1c7 cells assessed as induction of CYP1A1 activity at 1 uM after 48 hrs by EROD assay relative to control; format: cell-based; details: hepa-1c1c7, 48 h, 1 µM; outline: as §2
T2 sequence (P30561 whole entry): T1 sequence (P30561 whole entry)

CYP1A1 [11] = target: T1, CYP1A1; experiment: as §3; format: cell-based; details: Hepa-1c1c7 cells, probe ethoxyresorufin (EROD), read-out: FC; outline: as §2
[12] = Induction of NQO1 activity in mouse Hepa-1c1c7 cells at 1 uM after 48 hrs relative to control
[13] = Upregulation of TrxR protein expression in mouse Hepa-1c1c7 cells at 10 uM after 24 hrs by Western blotting relative to control; format: functional, cell-based
Outline: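 Hepa1c1c7 cells exposed to compound at 10 µM for 24 h. Digitonin/EDTA lysates (50 µg protein) separated on 15% SDS-PAGE, blotted to nitrocellulose and probed with anti-TrxR antibody. Band intensity compared with untreated control; representative of 3 experiments.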

Chain of NAD(P)H dehydrogenase [quinone] 1 (Homo sapiens) (P15559 whole entry): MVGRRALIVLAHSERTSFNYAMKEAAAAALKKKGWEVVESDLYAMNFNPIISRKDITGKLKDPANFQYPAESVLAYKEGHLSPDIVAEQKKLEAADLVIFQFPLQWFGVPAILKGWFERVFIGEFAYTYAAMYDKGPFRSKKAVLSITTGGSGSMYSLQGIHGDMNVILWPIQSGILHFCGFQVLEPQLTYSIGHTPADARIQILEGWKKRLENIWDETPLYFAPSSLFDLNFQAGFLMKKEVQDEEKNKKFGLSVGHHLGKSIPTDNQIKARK

Structure (SMILES) | Activity (Hepa-1c1c7 [1]) | Activity [2] | fold induction at 48 h, 10 µM (CYP1A1 [3]) | viability at 48 h, 5 µM [4] | Activity (Hepa-1c1c7 [5]) | fold change (FC) [7] | further results
O=C1/C(=C/c2ccccc2O)Oc2cc(O)cc(O)c21 | Active | Active | 1.1 | 102% | Active | 2.92 | Activity (Hepa-1c1c7 [6]): Active
CC(C)C[C@@H](C=O)NC(=O)[C@H](CC(C)C)NC(=O)[C@H](CC(C)C)NC(=O)OCc1ccccc1 (Cbz-Leu-Leu-Leu-aldehyde) | – | – | – | – | – | – | Activity (Hepa-1c1c7 [8]): Active
C[S+]([O-])CCCCN=C=S (configuration not stated) [SULFORAPHANE] | inactive | – | – | – | Active | – | Activity [9]: inactive; Activity [10]: 0.92
COc1cc(OC)c2c(c1)O/C(=C\c1ccccc1OC)C2=O | – | – | – | 82% | – | – | fold induction at 48 h, 1 µM (CYP1A1 [11]): 1.56; fold change (FC) [12]: 2.21
COc1cc(OC)c2c(c1)O/C(=C\c1ccccc1)C2=O | Active | Active | 2.04 | 93% | Active | 7.7 | Activity [13]: Active
